# Measurements published in paper PMC9075408 (Journal of the American Heart Association: Cardiovascular …, 2021).
# Assays:
# [1] = system: IL1β and Arg1 mRNA, brain cortex; experiment: Inflammatory gene expression; format: in vivo, rat; conditions: brain cortex 96 hours post-ROSC; not statistically significant
# In short: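 Male Sprague-Dawley ex-breeder rats underwent 8 min untreated CA and 8 min CPR after gavage with test compound (800 mg/kg per dose) or 1% carboxymethylcellulose vehicle 16 and 2 h before CA; naive rats served as controls. At 96 h post-ROSC, cortical RNA was analysed by SYBR Green real-time PCR with exon-spanning primers and Gapdh reference. Results were calculated by ΔΔCt as fold induction, mean±SD, n=4-6/group, Kruskal-Wallis/Dunn's.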
# [2] = Plasma and hippocampal levels of 1-DL-MTRP by HPLC-MS/MS in CA/CPR rats; format: in vivo; conditions: rat
# [3] = system: rats resuscitated from cardiac arrest; experiment: Plasma high-sensitivity cardiac troponin T; format: in vivo, rat; conditions: median [quartile 1–quartile 3]
# In short: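 Arterial blood was drawn from the femoral cannula into K3-EDTA tubes 15 min before CA and at 4 and 96 h post-ROSC. Rats had received gavage test compound (800 mg/kg per dose) or carboxymethylcellulose vehicle 16 and 2 h pre-CA, then 8 min CA and 8 min CPR. Plasma hs-cTnT was measured by electrochemiluminescence immunoassay and analysed by ordinary 2-way ANOVA with Sidak test.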
# [4] = system: rats resuscitated from cardiac arrest; experiment: Myocardial function by transthoracic echocardiography in CA/CPR rats; format: in vivo, rat
# In short: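 Rats were pretreated by gavage with test compound (800 mg/kg per dose) or 1% carboxymethylcellulose 16 and 2 h before 8 min untreated CA and 8 min CPR. At 4 and 96 h post-ROSC, LV systolic function was assessed by transthoracic M-mode, 2D, pulsed, color and tissue Doppler echocardiography. Anaesthesia at 96 h was intraperitoneal thiopental 50 mg/kg, with 10 mg/kg recall doses if needed. Analysis used ordinary 2-way ANOVA with Sidak post hoc.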
# [5] = system: rats resuscitated from cardiac arrest; experiment: Neurological deficit score; format: in vivo, rat; conditions: 24, 48, 72, and 96 hours post-ROSC, all time points; score 0 (normal) to 500 (brain death)
# [6] = system: rats resuscitated from cardiac arrest; experiment: CPR outcomes and survival in rat model of electrically induced CA/CPR; format: in vivo
# [7] = system: rats resuscitated from cardiac arrest; experiment: Hemodynamics; format: in vivo, rat; conditions: mean±SD
# [8] = system: kynurenine pathway (IDO, tryptophan→kynurenine step)
# [9] = system: kynurenine pathway (IDO, tryptophan→kynurenine step); conditions: 96 hours post-ROSC
# [10] = 2 oral doses of 800 mg/kg 16 and 2 hours before CA, 15 minutes pre-CA and 2 hours post-ROSC
# [11] = 2 oral doses of 800 mg/kg 16 and 2 hours before CA, 96 hours post-ROSC
structure (smiles),measurement,setting,value
"Cn1cc(CC(N)C(=O)O)c2ccccc21 (racemic) [1‐DL‐MTRP, 1‐methyl‐DL‐tryptophan]",Arg1 gene expression,[1],tendency towards an increase
same,CA-induced IL1β upregulation (mRNA),[1],slightly reduced
same,"1-DL-MTRP plasma concentration, average",[2]; [10],34 µg/mL
same,"1-DL-MTRP plasma concentration, range",[2]; [10],20 to 40 µg/mL
same,"1-DL-MTRP hippocampal concentration, average",[2]; [11],11.4 µg/g
same,"1-DL-MTRP plasma concentration, average",[2]; [11],21 µg/mL
same,drug levels (plasma and brain) as molar concentrations,[2]; 96 hours post-ROSC,52 to 96 µM
same,hs-cTnT,[3]; PR 4 h,4965 [2978–5242] pg/mL
same,hs-cTnT,[3]; PR 96 h,64 [36–278] pg/mL
same,hs-cTnT,[3]; Pre-CA,98 [66–111] pg/mL
same,LVEF,[4]; PR 4 h,36.8±3.2%
same,LVEF,[4]; PR 96 h,75.3±3.2%
same,NDS values vs vehicle-treated rats,[5],lower
same,"Resuscitation, no./total","[6]; 800 mg/kg by gavage 16 and 2 h before CA, 8 min CA, 8 min CPR",15/17
same,Time to ROSC,[6]; median [quartile 1–quartile 3],481 [370–482] s
same,"4-h survival, no./resuscitated","[6]; rat, in vivo",15/15
same,"96-h survival, no./resuscitated","[6]; rat, in vivo",10/15
same,Shocks to ROSC,"[6]; rat, in vivo",1 no.
same,animals that survived up to 96 hours after CA,[6]; vehicle 62%,66%
same,successfully resuscitated animals,[6]; vehicle 84%,88%
same,CPP,[7]; PR 10 min,57±21 mm Hg
same,DAP,[7]; PR 10 min,57±21 mm Hg
same,HR,[7]; PR 10 min,237±54 beats per min
same,MAP,[7]; PR 10 min,76±20 mm Hg
same,SAP,[7]; PR 10 min,103±17 mm Hg
same,CPP,[7]; PR 1 h,84±9 mm Hg
same,DAP,[7]; PR 1 h,84±9 mm Hg
same,HR,[7]; PR 1 h,335±12 beats per min
same,MAP,[7]; PR 1 h,96±9 mm Hg
same,SAP,[7]; PR 1 h,117±9 mm Hg
same,CPP,[7]; PR 2 h,81±12 mm Hg
same,DAP,[7]; PR 2 h,81±12 mm Hg
same,HR,[7]; PR 2 h,360±20 beats per min
same,MAP,[7]; PR 2 h,96±13 mm Hg
same,SAP,[7]; PR 2 h,118±12 mm Hg
same,CPP,[7]; PR 3 h,75±15 mm Hg
same,DAP,[7]; PR 3 h,74±15 mm Hg
same,HR,[7]; PR 3 h,358±23 beats per min
same,MAP,[7]; PR 3 h,89±16 mm Hg
same,SAP,[7]; PR 3 h,111±18 mm Hg
same,CPP,[7]; PR 4 h,73±20 mm Hg
same,DAP,[7]; PR 4 h,78±15 mm Hg
same,HR,[7]; PR 4 h,351±51 beats per min
same,MAP,[7]; PR 4 h,94±17 mm Hg
same,SAP,[7]; PR 4 h,115±17 mm Hg
same,CPP,[7]; Pre-CA,109±13 mm Hg
same,DAP,[7]; Pre-CA,114±12 mm Hg
same,HR,[7]; Pre-CA,375±34 beats per min
same,MAP,[7]; Pre-CA,127±13 mm Hg
same,SAP,[7]; Pre-CA,151±13 mm Hg
same,"plasma kynurenine levels, % lower than in vehicle-treated rats","[8]; 15 minutes pre-CA, P=0.0243",24%
same,plasma kynurenine levels following CA vs vehicle-treated rats,"[8]; PR 2 hours and PR 96 hours, same time points",markedly lower than in vehicle‐treated rats
same,hippocampal kynurenine levels vs vehicle-treated rats,"[9]; P=0.0409, comparable to naive rats",significantly lower than in vehicle‐treated rats
same,hippocampal 5-HT concentrations,[9]; vs naive rats,superimposable to those measured in naive rats
